Bioassay records as filed in PubChem BioAssay.
The list is not random: actives were taken first. Their share in the collection is about 4.7%.
MrgX1 antag: antagonists of human MrgX1 receptor. B-score at 10 µM. MRGX1-HEK293 calcium flux, Fluo-4, BAM8-22 antagonism; hits give low values. hit rate 1.3% among 310,000;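 active = calcium-response B-score plate-corrected more than 3 library SD below zero, starting fluorescence within 5 deviations, no agonist response on first addition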;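 note: peak minus trough fluorescence over baseline after final BAM8-22 challenge near maximal dose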
Target sequence (Q96LB2 whole entry, looked up): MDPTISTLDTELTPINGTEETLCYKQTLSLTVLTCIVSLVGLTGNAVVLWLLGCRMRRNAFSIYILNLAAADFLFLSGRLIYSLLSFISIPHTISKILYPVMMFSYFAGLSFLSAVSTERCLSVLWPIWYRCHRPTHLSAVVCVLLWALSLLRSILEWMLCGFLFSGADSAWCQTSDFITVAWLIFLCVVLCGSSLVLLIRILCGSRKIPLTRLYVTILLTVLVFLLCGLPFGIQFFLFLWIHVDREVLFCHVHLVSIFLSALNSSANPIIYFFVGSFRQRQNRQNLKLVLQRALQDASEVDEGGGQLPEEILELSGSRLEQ
KCC2 mod: modulators of human KCC2 chloride dependent transport; hit rate 2.2% among 190,000; B-score of Tl+ flux slope (higher = more flux/activation; lower = inhibition) at 10 µM; KCC2 cells, thallium flux FluoZin-2 fluorescence; AID 1456;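 active = thallium flux slope and its plate-corrected score both differing from the plate sample mean at a set confidence after two filtering rounds, in either direction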;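 note: slope of fluorescence scaled to starting intensity during 10 to 20 s after thallium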
RGS4 block: human RGS4 inhibition; P49798; HEK293 M3R/RGS4 inducible, Fluo-4 calcium flux; hits give high values; triggered by carbachol at its EC20; B-score at 10 µM; hit rate 0.45% among 310,000;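 active = B-score, a plate-corrected calcium signal, over three deviations above library mean, with baseline fluorescence within five deviations of library mean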;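 note: RGS4 expression induced by doxycycline in cells with stable M3 receptor; B-score is computed from the integrated fluorescence ratio over baseline after carbachol; higher B-score means a larger calcium signal and so more RGS4 inhibition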
Target sequence (P49798 whole entry, looked up): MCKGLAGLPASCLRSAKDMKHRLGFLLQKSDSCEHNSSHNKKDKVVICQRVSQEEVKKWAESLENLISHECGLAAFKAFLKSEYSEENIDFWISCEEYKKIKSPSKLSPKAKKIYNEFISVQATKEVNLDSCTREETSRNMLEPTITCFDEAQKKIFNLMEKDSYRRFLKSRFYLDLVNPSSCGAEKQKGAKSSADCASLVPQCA
MrgX1 allo act: human MrgX1 positive allosteric modulation, primary screen. MrgX1-HEK293, Fluo-4 calcium flux, FDSS; hits give high values. B-score at 10 µM. hit rate 0.63% among 310,000;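 active = plate-corrected calcium response at least 3 library SD above typical, normal starting fluorescence, not activating the receptor alone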;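 note: compound read alongside a low EC10 to EC30 dose of BAM8-22 agonist; peak minus trough fluorescence over baseline measured at the second addition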
RGS4 pot: RGS4 potentiation or activation. HEK293 M3R/inducible RGS4, carbachol calcium flux Fluo4; hits give low values. B-score at 10 µM. hit rate 0.92% among 310,000. AID 463111;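 active = B-score of the integrated calcium signal more than 4 SD below the library mean, with starting fluorescence not abnormally high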;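 note: negative B-score means reduced calcium response which marks RGS4 activation or potentiation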
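test system = M3R-expressing HEK293 line, RGS4 induced by doxycycline | probe or stimulus = carbachol at ECmax as muscarinic agonist stimulus | timing = dye loading 30 min 37 °C, buffer rest 30 min RT | signal = calcium dye Fluo4 fluorescence | evaluation = B score from integrated fluorescence ratio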
MrgX1 ag: agonists of human MrgX1 receptor | B-score at 10 µM | Q96LB2 | MrgX1-HEK293 cells, Fluo-4 calcium fluorescence, agonist mode; hits give high values | AID 588627 | hit rate 0.44% among 310,000;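 active = calcium response B-score plate-corrected fluorescence ratio at least 3 library SD, with starting fluorescence B-score inside 5 SD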
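Material – MrgX1-expressing HEK293 cells · Input – 15,000 cells seeded per well · Dosing – compound as first of three additions · Times – overnight seeding, then 1 h dark dye loading · Measured by – kinetic Fluo-4 NW fluorescence of intracellular calcium · Read-out – B-scored fluorescence response ratio · Benchmarks – positive and negative control wells on each plate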
KCC2 secondary: KCC2 (human) modulation, secondary assay. shares compounds with KCC2 mod. HEK293-KCC2, thallium flux, FluoZin2 fluorescence; hits give high values. normalised thallium flux (F/F0 slope) at 10 µM. hit rate 15% among 3,700;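 active = thallium flux slope above the same plate's solvent-only control mean plus 3 SD; inconclusive = the two replicate wells disagree; inactive = no significant difference from solvent-only control wells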
KCC2 bumet counter: bumetanide-insensitive thallium flux in KCC2 cells with ouabain, counter-screen; shares compounds with KCC2 mod; hit rate 49% among 3,700; normalized thallium flux at 10 µM; HEK293-KCC2 + bumetanide/ouabain, thallium flux FluoZin2; hits give high values;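 active = thallium entry rate above the same plate's blocked-transporter control wells by more than 3 SD; inconclusive = the two repeat wells disagree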;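 note: raw slope of fluorescence over initial fluorescence between 10 and 20 s after thallium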
KCC2 sec2: confirmation of human KCC2 transport modulators; shares compounds with KCC2 mod; HEK293-KCC2, thallium flux FluoZin2 fluorescence; actives lie on both sides; F/F0 rise rate, 10–20 s post-thallium; normalized thallium flux at 10 µM; hit rate 23% among 3,700;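 active = thallium flux slope more than 3 SD above or below the plate's solvent-only control mean, mostly below; inconclusive = the two repeat wells disagreed; inactive = no significant shift from solvent-only controls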;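 note: raw slope with 0.1% DMSO as baseline and bumetanide as block control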
HEK counter1: parental HEK flux effect, counter-screen; shares compounds with KCC2 mod; HEK293 parental cells, thallium flux FluoZin2, ouabain; baseline-ratio fluorescence slope, 10–20 s after thallium; thallium flux rate (normalised fluorescence) at 10 µM; hit rate 46% among 3,700; AID 1716;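 active = thallium flux rate significantly above the same plate's solvent-only control wells, beyond their mean plus 3 SD; inconclusive = the two replicate wells gave conflicting results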
KCC2 ouabain: KCC2 (human) modulation, ouabain retest | shares compounds with KCC2 mod | HEK293-KCC2, thallium flux FluoZin2 fluorescence; bidirectional: low = inhibitor, high = activator | raw Tl+ flux slope (below DMSO = inhibition, above = activation) at 10 µM | hit rate 48% among 3,700 | AID 1717;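 active = thallium flux slope beyond 3 SD from same-plate DMSO control mean in most replicates, usually higher, sometimes lower; inconclusive = repeat tests gave conflicting results; inactive = no significant difference from controls in most replicates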;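 note: slope of initial-normalized fluorescence between seconds 10 and 20 after thallium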
HEK counter2: counter-screen for KCC2 modulators: effect in parental HEK293 cells; thallium flux slope at 10 µM; shares compounds with KCC2 mod; thallium flux FluoZin-2 fluorescence slope; hit rate 33% among 3,700;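 active = thallium flux slope above the same plate's solvent-control mean plus 3 SD in both duplicate wells; inconclusive = duplicate wells that disagreed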;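 note: run without ouabain in cells lacking the KCC2 cotransporter; slope of fluorescence scaled to its starting value between 10 and 20 s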
* = called active by the depositor.

Results for COc1ccc(NC(=O)c2cncn2-c2ccccc2)cc1 ?
MrgX1 antag: inactive; RGS4 block: inactive; MrgX1 allo act: inactive; RGS4 pot: inactive; MrgX1 ag: inactive

How did Cc1ccc(NC(=O)Cn2c(=O)c3cccn3c3ccccc32)cc1 do in these assays?
MrgX1 antag: inactive; RGS4 block: inactive; MrgX1 allo act: inactive; RGS4 pot: inactive; MrgX1 ag: inactive

How did COc1ccc(-c2cc(C(F)(F)F)c3c(=O)n(-c4ccccc4)[nH]c3n2)cc1 do in these assays?
MrgX1 antag: inactive; KCC2 mod: -5.21*; RGS4 block: inactive; MrgX1 allo act: inactive; RGS4 pot: inactive; MrgX1 ag: inactive; KCC2 secondary: 0.00721; KCC2 bumet counter: 0.00747; KCC2 sec2: 0.0302; HEK counter1: 0.00694; KCC2 ouabain: 0.0179*; HEK counter2: 0.0106

How did O=C(NCCCn1ccnc1)c1cc(Cl)cc(Cl)c1 do in these assays?
MrgX1 antag: inactive; RGS4 block: inactive; MrgX1 allo act: inactive; RGS4 pot: inactive; MrgX1 ag: inactive

What do the screens show for `Cc1ccc2nc3nc(NCC4CCCO4)c(C(=O)NC4CCCC4)cc3c(=O)n2c1` (configuration not stated)?
MrgX1 antag: inactive; KCC2 mod: 0.0284; RGS4 block: inactive; MrgX1 allo act: inactive; RGS4 pot: inactive; MrgX1 ag: inactive

Results for COc1ccc(C)cc1NC(=O)NCc1ccc(F)cc1 ?
MrgX1 antag: inactive; KCC2 mod: -0.835; RGS4 block: inactive; MrgX1 allo act: inactive; RGS4 pot: inactive; MrgX1 ag: inactive

Results for COc1ccc(NC(=S)NCCCc2ccccc2)cc1 ?
MrgX1 antag: inactive; KCC2 mod: -4.79*; RGS4 block: inactive; MrgX1 allo act: inactive; RGS4 pot: inactive; MrgX1 ag: inactive; KCC2 secondary: 0.0147; KCC2 bumet counter: inconclusive; KCC2 sec2: 0.0229*; HEK counter1: 0.00669; KCC2 ouabain: 0.0147; HEK counter2: 0.00937

How did O=c1[nH]c(CSc2nc3ccccc3s2)nc2cc(Cl)ccc12 do in these assays?
MrgX1 antag: inactive; KCC2 mod: 6.25*; RGS4 block: inactive; MrgX1 allo act: inactive; RGS4 pot: inactive; MrgX1 ag: inactive; KCC2 secondary: 0.0107; KCC2 bumet counter: 0.0143*; KCC2 sec2: 0.0329; HEK counter1: inconclusive; KCC2 ouabain: inconclusive; HEK counter2: 0.0114

Results for CC/C(=N/Nc1ccccc1)c1cnnc(-c2ccccc2)n1 ?
MrgX1 antag: inactive; KCC2 mod: 2.7*; RGS4 block: inactive; MrgX1 allo act: inactive; RGS4 pot: inactive; MrgX1 ag: inactive; KCC2 secondary: 0.00989; KCC2 bumet counter: 0.00564; KCC2 sec2: 0.0333; HEK counter1: 0.0081; KCC2 ouabain: 0.0219; HEK counter2: 0.0103

Results for COc1cccc(NC(=O)COc2ccc(C)cc2)c1 ?
MrgX1 antag: inactive; KCC2 mod: -0.047; MrgX1 allo act: inactive; MrgX1 ag: inactive

How did COc1cccc(CNC(=O)Cn2ncc3c(=O)oc4ccccc4c32)c1 do in these assays?
MrgX1 antag: inactive; KCC2 mod: -0.0795; RGS4 block: inactive; MrgX1 allo act: inactive; RGS4 pot: inactive; MrgX1 ag: inactive

How did Cc1ccc(C2=NNC(c3cccc(F)c3)S2)cc1 (configuration not stated) do in these assays?
MrgX1 antag: inactive; KCC2 mod: 10.2*; RGS4 block: inactive; MrgX1 allo act: inactive; RGS4 pot: inactive; MrgX1 ag: inactive; KCC2 secondary: 0.00622; KCC2 bumet counter: inconclusive; KCC2 sec2: 0.0304; HEK counter1: 0.00848; KCC2 ouabain: 0.0203; HEK counter2: inconclusive

How did O=C(NC1CC1)c1ccc(NS(=O)(=O)c2ccc(F)cc2)cc1 do in these assays?
MrgX1 antag: inactive; RGS4 block: inactive; MrgX1 allo act: inactive; RGS4 pot: inactive; MrgX1 ag: inactive

What do the screens show for `COc1cccc(-c2ncc3ccccn23)c1`?
MrgX1 antag: inactive; KCC2 mod: -0.697; RGS4 block: inactive; MrgX1 allo act: inactive; RGS4 pot: inactive; MrgX1 ag: inactive

How did Oc1ccc(/C=N/n2c(-c3ccccc3)n[nH]c2=S)cc1 do in these assays?
MrgX1 antag: inactive; RGS4 block: inactive; MrgX1 allo act: inactive; RGS4 pot: inactive; MrgX1 ag: inactive

How did CCN(Cc1ccccc1)S(=O)(=O)c1ccc(C(=O)Nc2nnc(C3CC3)o2)cc1 do in these assays?
MrgX1 antag: inactive; KCC2 mod: 3.62*; RGS4 block: inactive; MrgX1 allo act: inactive; RGS4 pot: inactive; MrgX1 ag: inactive; KCC2 secondary: 0.0117; KCC2 bumet counter: 0.019*; KCC2 sec2: 0.0338; HEK counter1: inconclusive; KCC2 ouabain: inconclusive; HEK counter2: 0.0118

What do the screens show for `Cc1ccc(C(=O)NCCc2nnc3ccc(SCC(=O)Nc4ccccc4F)nn23)cc1`?
MrgX1 antag: inactive; RGS4 block: inactive; MrgX1 allo act: inactive; RGS4 pot: inactive; MrgX1 ag: inactive
